In experiment [1] the target is Potassium voltage-gated channel subfamily A member 6 (Rattus norvegicus) (UniProt P17659). As to the kind of experiment: Inhibition of rat Kv1.6 expressed in Xenopus laevis oocytes at 1 uM at -90 mV holding potential by two-electrode voltage clamp assay relative to control. Type of experiment: cell-based.
The target of experiment [2] is Potassium voltage-gated channel subfamily A member 5 (Rattus norvegicus) (UniProt P19024). The experiment is described as follows: Inhibition of rat Kv1.5 expressed in Xenopus laevis oocytes at 1 uM at -90 mV holding potential by two-electrode voltage clamp assay relative to control. It counts as cell-based.
Experiment [3] relates to Potassium voltage-gated channel subfamily H member 1 (Homo sapiens). The experiment is described as follows: Inhibition of human Kv10.1 expressed in Xenopus laevis oocytes at 1 uM at -90 mV holding potential by two-electrode voltage clamp assay relative to control.
For experiment [4], the target named is Potassium voltage-gated channel subfamily A member 2 (Rattus norvegicus) (UniProt P63142). As to the kind of experiment: Inhibition of rat Kv1.2 expressed in Xenopus laevis oocytes at 1 uM at -90 mV holding potential by two-electrode voltage clamp assay relative to control. It counts as cell-based.
Chain of Potassium voltage-gated channel subfamily A member 2 (Rattus norvegicus) (P63142 whole entry): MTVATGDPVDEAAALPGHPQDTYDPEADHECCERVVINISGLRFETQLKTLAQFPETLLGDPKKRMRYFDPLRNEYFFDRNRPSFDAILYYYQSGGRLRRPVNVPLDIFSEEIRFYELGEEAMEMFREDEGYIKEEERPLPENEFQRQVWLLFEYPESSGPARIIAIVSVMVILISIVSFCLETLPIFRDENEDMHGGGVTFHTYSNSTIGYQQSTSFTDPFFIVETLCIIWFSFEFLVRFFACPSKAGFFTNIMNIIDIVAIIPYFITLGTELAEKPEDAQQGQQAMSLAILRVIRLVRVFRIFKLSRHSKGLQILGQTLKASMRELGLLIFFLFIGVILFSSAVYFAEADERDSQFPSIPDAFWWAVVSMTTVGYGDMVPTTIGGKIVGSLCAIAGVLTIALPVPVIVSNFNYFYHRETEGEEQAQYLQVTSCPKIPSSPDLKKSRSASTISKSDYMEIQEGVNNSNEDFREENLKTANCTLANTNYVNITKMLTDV
The target in experiment [5] is T1, Potassium voltage-gated channel subfamily A member 3 (Homo sapiens, UniProt P22001). As to the kind of experiment: Inhibition of human Kv1.3 expressed in Xenopus laevis oocytes at 1 uM at -90 mV holding potential by two-electrode voltage clamp assay relative to control.
Experiment [6] concerns the target T1, Potassium voltage-gated channel subfamily A member 3. The experiment is described as follows: Inhibition of human Kv1.3 expressed in CHO cells at -80 mV holding potential by whole cell automated patch clamp method. It counts as cell-based. The procedure, abridged: (§1)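 Human channels stably expressed in CHO cells, dissociated with 0.05% trypsin-EDTA, held in serum-free medium and resuspended in extracellular solution just before recording. Whole-cell QPatch recordings used a -80 mV holding potential and 500 ms steps to +30 mV at 0.067 Hz. Series resistance was 80% compensated with P/n leak subtraction. After 0.1% DMSO vehicle, four escalating concentrations were applied cumulatively.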

Experiment [7] addresses Potassium voltage-gated channel subfamily A member 1 (Rattus norvegicus) (UniProt P10499). As to the kind of experiment: Inhibition of rat Kv1.1 expressed in Xenopus laevis oocytes at 1 uM at -90 mV holding potential by two-electrode voltage clamp assay relative to control. It counts as cell-based.
For experiment [8], the target named is Potassium voltage-gated channel subfamily A member 4 (Rattus norvegicus) (UniProt P15385). As to the kind of experiment: Inhibition of rat Kv1.4 expressed in Xenopus laevis oocytes at 1 uM at -90 mV holding potential by two-electrode voltage clamp assay relative to control. It counts as cell-based.
Chain of Potassium voltage-gated channel subfamily A member 4 (Rattus norvegicus) (P15385 whole entry): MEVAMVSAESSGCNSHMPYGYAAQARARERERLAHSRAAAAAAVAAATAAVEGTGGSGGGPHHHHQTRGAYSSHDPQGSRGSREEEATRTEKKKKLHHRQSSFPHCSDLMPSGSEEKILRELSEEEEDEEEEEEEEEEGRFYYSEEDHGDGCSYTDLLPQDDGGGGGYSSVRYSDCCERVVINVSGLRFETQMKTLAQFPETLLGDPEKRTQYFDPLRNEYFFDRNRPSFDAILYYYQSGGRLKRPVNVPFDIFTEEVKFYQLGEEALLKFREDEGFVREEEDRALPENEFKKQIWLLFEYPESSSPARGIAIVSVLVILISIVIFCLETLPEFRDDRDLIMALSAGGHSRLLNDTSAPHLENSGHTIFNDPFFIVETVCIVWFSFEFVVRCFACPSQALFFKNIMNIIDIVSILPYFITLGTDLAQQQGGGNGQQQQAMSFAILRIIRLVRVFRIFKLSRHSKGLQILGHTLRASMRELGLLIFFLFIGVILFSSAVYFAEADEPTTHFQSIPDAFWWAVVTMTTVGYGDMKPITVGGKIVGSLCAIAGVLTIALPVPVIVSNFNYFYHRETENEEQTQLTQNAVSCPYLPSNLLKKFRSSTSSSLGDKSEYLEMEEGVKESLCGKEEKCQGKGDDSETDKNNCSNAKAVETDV
In experiment [9] the target is Potassium voltage-gated channel subfamily A member 5 (Homo sapiens, UniProt P22460). The experiment is described as follows: Inhibition of human Kv1.5 expressed in CHO cells at -80 mV holding potential by whole cell automated patch clamp method. Type of experiment: cell-based.
Chain of Potassium voltage-gated channel subfamily A member 5 (P22460 whole entry): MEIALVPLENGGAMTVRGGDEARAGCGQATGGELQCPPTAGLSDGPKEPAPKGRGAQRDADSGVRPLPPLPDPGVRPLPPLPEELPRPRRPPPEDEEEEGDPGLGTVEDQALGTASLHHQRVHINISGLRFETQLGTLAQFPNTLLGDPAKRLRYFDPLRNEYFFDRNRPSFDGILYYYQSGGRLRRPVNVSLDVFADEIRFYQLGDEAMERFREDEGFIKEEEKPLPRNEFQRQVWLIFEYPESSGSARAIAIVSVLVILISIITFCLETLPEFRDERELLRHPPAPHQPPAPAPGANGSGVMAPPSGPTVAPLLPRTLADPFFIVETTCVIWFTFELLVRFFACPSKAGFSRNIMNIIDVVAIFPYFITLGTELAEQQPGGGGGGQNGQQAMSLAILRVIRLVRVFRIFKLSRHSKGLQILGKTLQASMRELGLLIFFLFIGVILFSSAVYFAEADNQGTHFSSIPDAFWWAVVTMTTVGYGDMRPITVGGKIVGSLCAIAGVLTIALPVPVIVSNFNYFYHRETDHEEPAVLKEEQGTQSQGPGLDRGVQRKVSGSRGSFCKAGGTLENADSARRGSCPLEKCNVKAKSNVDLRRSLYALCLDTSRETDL
Experiment [10] concerns the target Potassium voltage-gated channel subfamily A member 2 (Homo sapiens, UniProt P16389). As to the kind of experiment: Inhibition of human Kv1.2 expressed in CHO cells at -80 mV holding potential by whole cell automated patch clamp method. Type of experiment: cell-based. The procedure, abridged:
as §1

The target of experiment [11] is Potassium voltage-gated channel subfamily A member 1 (Homo sapiens, UniProt Q09470). The experiment is described as follows: Inhibition of human Kv1.1 expressed in CHO cells at -80 mV holding potential by whole cell automated patch clamp method. It counts as cell-based. The procedure, abridged:
as §1

The target in experiment [12] is Potassium voltage-gated channel subfamily A member 6 (Homo sapiens, UniProt P17658). As to the kind of experiment: Inhibition of human Kv1.6 expressed in CHO cells at -80 mV holding potential by whole cell automated patch clamp method. Type of experiment: cell-based. The method, boiled down:
as §1

The target in experiment [13] is Potassium voltage-gated channel subfamily A member 4 (Homo sapiens, UniProt P22459). The experiment is described as follows: Inhibition of human Kv1.4 expressed in CHO cells at -80 mV holding potential by whole cell automated patch clamp method. Type of experiment: cell-based. The method, boiled down:
as §1

The target of experiment [14] is T1, Potassium voltage-gated channel subfamily A member 3. As to the kind of experiment: Inhibition of human Kv1.3 expressed in Xenopus laevis oocytes at -90 mV holding potential by two-electrode voltage clamp assay.
For experiment [15], the target named is Potassium voltage-gated channel subfamily A member 6 (Rattus norvegicus, UniProt P17659). As to the kind of experiment: Inhibition of rat Kv1.6 expressed in Xenopus laevis oocytes at -90 mV holding potential by two-electrode voltage clamp assay. It counts as cell-based. The method, boiled down: (§2)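 Stage V-VI Xenopus laevis oocytes were injected with 50 nL cRNA (1 ng/nL). Currents were recorded by two-electrode voltage clamp. IC50 values come from at least 3 independent experiments and are given as mean ± standard error.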

Experiment [16] has as its target Potassium voltage-gated channel subfamily A member 4 (Rattus norvegicus, UniProt P15385). As to the kind of experiment: Inhibition of rat Kv1.4 expressed in Xenopus laevis oocytes at -90 mV holding potential by two-electrode voltage clamp assay. It counts as cell-based. The procedure, abridged:
as §2

pIC50: −log10 of the molar value. Calls of active or inactive are those of the source. The rule behind the calls is not given here. Where only a bound is given, the exact number is not on record here.

Chain of Potassium voltage-gated channel subfamily A member 2 (P16389 whole entry): as the sequence (P63142 whole entry) above, with V9A, G198S, D355E counted along it
Chain of Potassium voltage-gated channel subfamily A member 1 (Q09470 whole entry): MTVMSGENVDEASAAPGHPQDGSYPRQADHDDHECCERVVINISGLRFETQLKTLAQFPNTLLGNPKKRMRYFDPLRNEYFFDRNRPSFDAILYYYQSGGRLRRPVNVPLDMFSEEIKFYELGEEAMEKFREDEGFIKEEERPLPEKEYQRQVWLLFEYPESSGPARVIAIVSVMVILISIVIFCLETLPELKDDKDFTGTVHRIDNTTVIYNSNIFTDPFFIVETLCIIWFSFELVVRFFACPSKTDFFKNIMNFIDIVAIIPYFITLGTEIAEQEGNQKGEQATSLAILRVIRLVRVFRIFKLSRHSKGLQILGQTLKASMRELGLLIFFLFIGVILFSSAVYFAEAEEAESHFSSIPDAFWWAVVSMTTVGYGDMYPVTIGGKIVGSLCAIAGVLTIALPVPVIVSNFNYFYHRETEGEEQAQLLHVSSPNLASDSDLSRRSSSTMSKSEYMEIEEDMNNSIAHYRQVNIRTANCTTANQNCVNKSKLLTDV
Chain of Potassium voltage-gated channel subfamily A member 4 (Homo sapiens, UniProt P22459) (P22459 whole entry): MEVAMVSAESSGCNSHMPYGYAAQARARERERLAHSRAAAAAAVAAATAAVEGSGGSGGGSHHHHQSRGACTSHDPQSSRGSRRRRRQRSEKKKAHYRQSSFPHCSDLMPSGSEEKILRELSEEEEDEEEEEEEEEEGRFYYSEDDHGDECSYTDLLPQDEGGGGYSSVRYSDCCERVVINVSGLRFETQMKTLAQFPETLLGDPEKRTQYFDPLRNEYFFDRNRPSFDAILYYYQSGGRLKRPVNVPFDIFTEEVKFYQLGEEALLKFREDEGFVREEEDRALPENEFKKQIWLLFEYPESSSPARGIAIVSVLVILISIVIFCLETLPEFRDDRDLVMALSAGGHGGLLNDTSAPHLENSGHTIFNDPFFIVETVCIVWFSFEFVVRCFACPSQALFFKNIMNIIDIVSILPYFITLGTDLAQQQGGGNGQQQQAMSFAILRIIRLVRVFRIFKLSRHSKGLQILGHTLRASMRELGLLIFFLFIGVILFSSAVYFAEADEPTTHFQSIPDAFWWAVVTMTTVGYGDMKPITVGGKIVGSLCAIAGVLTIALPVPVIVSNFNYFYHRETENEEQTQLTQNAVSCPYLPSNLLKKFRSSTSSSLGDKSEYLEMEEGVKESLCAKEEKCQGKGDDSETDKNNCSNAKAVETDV
Chain of Potassium voltage-gated channel subfamily A member 6 (Rattus norvegicus) (P17659 whole entry): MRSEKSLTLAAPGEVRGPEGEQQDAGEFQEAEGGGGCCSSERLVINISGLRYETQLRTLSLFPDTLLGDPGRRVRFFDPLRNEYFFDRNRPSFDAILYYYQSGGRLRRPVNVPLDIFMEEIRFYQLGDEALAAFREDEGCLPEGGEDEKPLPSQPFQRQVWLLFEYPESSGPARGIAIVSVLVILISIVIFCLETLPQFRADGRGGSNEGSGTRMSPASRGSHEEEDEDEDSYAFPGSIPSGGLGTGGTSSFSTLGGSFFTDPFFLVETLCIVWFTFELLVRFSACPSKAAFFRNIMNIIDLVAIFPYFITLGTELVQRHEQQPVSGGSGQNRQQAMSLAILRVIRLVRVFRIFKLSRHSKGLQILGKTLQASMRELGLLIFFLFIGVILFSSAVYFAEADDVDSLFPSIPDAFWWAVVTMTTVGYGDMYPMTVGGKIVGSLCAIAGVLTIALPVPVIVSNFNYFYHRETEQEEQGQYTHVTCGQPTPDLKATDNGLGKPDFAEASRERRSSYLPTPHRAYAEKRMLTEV
Chain of Potassium voltage-gated channel subfamily A member 6 (Homo sapiens, UniProt P17658) (P17658 whole entry): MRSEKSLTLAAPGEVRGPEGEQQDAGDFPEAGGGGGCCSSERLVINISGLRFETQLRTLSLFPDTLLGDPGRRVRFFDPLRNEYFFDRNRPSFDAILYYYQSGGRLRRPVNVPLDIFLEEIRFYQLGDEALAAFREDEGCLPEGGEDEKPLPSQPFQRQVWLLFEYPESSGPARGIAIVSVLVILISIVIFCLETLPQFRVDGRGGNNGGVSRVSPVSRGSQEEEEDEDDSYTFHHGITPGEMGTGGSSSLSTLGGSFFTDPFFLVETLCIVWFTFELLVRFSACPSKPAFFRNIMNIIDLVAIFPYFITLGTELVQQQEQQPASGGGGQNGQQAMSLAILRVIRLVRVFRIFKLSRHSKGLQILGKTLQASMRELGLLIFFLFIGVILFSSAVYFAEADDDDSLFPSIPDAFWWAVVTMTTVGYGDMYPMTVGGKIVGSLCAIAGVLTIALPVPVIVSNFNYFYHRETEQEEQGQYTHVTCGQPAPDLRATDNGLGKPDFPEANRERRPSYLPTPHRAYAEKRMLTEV
Chain of Potassium voltage-gated channel subfamily A member 1 (Rattus norvegicus) (P10499 whole entry): as the sequence (Q09470 whole entry) above, with V9A, V202I, N213T, M449I, V471A, A476G, T480A, A481T, N482D counted along it

For the compound `COc1ccc2[nH]c(C(=O)NC/C=C/c3c[nH]c(N)n3)cc2c1`, the inhibition entry in experiment [1], in [2], in experiment [3], in experiment [4], in [5] and in experiment [7] was “inactive” each time. Also, the inhibition result in experiment [8] was “inactive”. In addition, the pIC50 in experiment [6] is < 4.52.
In the case of `Nc1nc(CCCNC(=O)c2cc(Br)c(Br)[nH]2)c[nH]1`, the inhibition result in experiment [1], in experiment [2], in [3], in [4], in experiment [5] and in experiment [7] was “inactive” each time. Further, the inhibition entry in experiment [8] is “inactive”. In addition, the negative-log IC50 (pIC50) in experiment [6] was < 4.52.
On to `Nc1nc(/C=C/CNC(=O)c2cccnc2)c[nH]1`, for which the inhibition result in [1], in [2], in experiment [3], in experiment [4], in experiment [5] and in experiment [7] was “inactive” in each case. Further, the inhibition result in [8] is “inactive”. In addition, in experiment [6], the pIC50 is < 4.52.
Turning to `O=c1ccc2c(OCCCCOc3ccccc3)c3ccoc3cc2o1`, the pIC50 is 7.06 in experiment [9]; 6.35 in experiment [10]; 6.60 in [11]; 6.89 in experiment [12]; 6.77 in experiment [13].
Turning to `Nc1nc(/C=C/CNC(=O)c2cc3cc(Cl)ccc3[nH]2)c[nH]1`, the pIC50 is < 4.52 in experiment [9]; < 4.52 in [10]; 5.05 in [6]; < 4.52 in experiment [11]; 4.62 in experiment [12]; 4.77 in [13]. Further, the inhibition entry in experiment [1], in experiment [2], in experiment [3], in experiment [4], in experiment [5] and in experiment [7] was “inactive” throughout. The inhibition entry in experiment [8] is “inactive”.
Consider `Cc1[nH]c(C(=O)NC/C=C/c2c[nH]c(N)n2)cc1Br`, for which the pIC50 in [14] is < 5.00; in experiment [9], < 4.52; in experiment [10], < 4.52; in experiment [15], 5.01; in [6], 4.60; in experiment [11], < 4.52. The pIC50 was 6.42 in experiment [16], 4.96 in experiment [12] and 4.92 in experiment [13]. For the same compound, the inhibition in experiment [1] was determined as 63%; in experiment [8], 46%. The inhibition result in experiment [2], in [3], in experiment [4], in experiment [5] and in [7] was “inactive” each time.
For the compound `Nc1nc(/C=C/CNC(=O)c2cc(Br)c[nH]2)c[nH]1`, the negative logarithm of the IC50 (pIC50) is 5.12 in [9]; < 4.52 in experiment [10]; 5.60 in experiment [6]; < 4.52 in experiment [11]; 5.43 in experiment [12]; 5.28 in experiment [13]. In addition, the inhibition in experiment [1] was determined as 22%; in [2], 10%; in [5], 32%; in experiment [8] it was 11%. Further, the inhibition result in experiment [3], in [4] and in [7] was “inactive” throughout.
With `Nc1nc(CCCNC(=O)c2cc3ccccc3[nH]2)c[nH]1`, the inhibition result in experiment [1], in experiment [2], in experiment [3], in experiment [4], in experiment [5] and in [7] was “inactive” in each case. In experiment [8], the inhibition entry was “inactive”.
On to `Nc1nc(/C=C/CNC(=O)C2CCNCC2)c[nH]1`, for which the inhibition result in experiment [1], in experiment [2], in experiment [3], in [4] and in [8] was “inactive” throughout. Moreover, the values for the inhibition in experiment [5] and in experiment [7] were 28% and 22%, respectively. Also, the pIC50 in experiment [6] was < 4.52.
Turning to `Nc1nc(/C=C/CNC(=O)c2cc3ccccc3[nH]2)c[nH]1`, the pIC50 is < 4.52 in experiment [9]; < 4.52 in experiment [10]; 4.68 in experiment [6]; < 4.52 in [11]; 4.85 in experiment [12]; 4.89 in experiment [13]. In [1], this compound showed an inhibition of 42%. Further, the inhibition entry in [2], in [3], in experiment [4], in experiment [5], in [7] and in experiment [8] was “inactive” each time.
As to `Nc1ncc(/C=C/CNC(=O)c2ccc[nH]2)[nH]1` [CLATHRODIN], the pIC50 in experiment [9], in experiment [10], in [6], in experiment [11], in experiment [12] and in experiment [13] was < 4.52 throughout. Moreover, the inhibition result in experiment [1], in experiment [2], in experiment [3], in experiment [4], in experiment [5] and in experiment [7] was “inactive” in each case. Moreover, the inhibition entry in experiment [8] was “inactive”.
For the compound `CC(C)(C)OC(=O)N1CCC(C(=O)NC/C=C/c2c[nH]c(N)n2)CC1`, the inhibition entry in experiment [1], in experiment [2], in [3], in experiment [4], in experiment [5] and in experiment [7] was “inactive” throughout. For the same compound, the inhibition result in experiment [8] is “inactive”. Further, the pIC50 in experiment [6] was < 4.52.
Regarding `Nc1nc(CCCNC(=O)C2Cc3ccccc3N2)c[nH]1` (stereo unspecified), the inhibition result in experiment [1], in experiment [2], in experiment [3], in [4], in [5] and in [7] was “inactive” in each case. The inhibition result in experiment [8] was “inactive”. Further, the pIC50 in experiment [6] is < 4.52.
Consider `Nc1nc(/C=C/CNC(=O)c2cc3cc(F)ccc3[nH]2)c[nH]1`, for which the negative-log IC50 (pIC50) in experiment [9] is < 4.52; in [10], < 4.52; in [6], 4.85; in experiment [11] it was < 4.52; in experiment [12], 5.10; in experiment [13], 5.06. In addition, the inhibition entry in experiment [1], in experiment [2], in experiment [3], in [4], in experiment [7] and in [8] was “inactive” in each case. In experiment [5], the inhibition is 28%.
